Key:
Cathepsin B = Cathepsin B (Homo sapiens, UniProt P07858); test: Inhibitory activity tested against human Cathepsin B; details: read-out: Ki app
Procedure, shortened: (§1)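 Fluorogenic AMC-substrate assay in 100 mM acetate, 20 mM cysteine, 5 mM EDTA, pH 5.5, with 10% final DMSO. […] Apparent Ki values were determined.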

Cathepsin S = Cathepsin S (Homo sapiens, UniProt P25774); test: Inhibition of human Cathepsin S; details: read-out: Ki app; procedure, shortened: as §1
Procathepsin L = Procathepsin L (Homo sapiens, UniProt P07711); test: Inhibition of human Cathepsin L; details: read-out: Ki app
Procathepsin L, sequence (P07711 whole entry): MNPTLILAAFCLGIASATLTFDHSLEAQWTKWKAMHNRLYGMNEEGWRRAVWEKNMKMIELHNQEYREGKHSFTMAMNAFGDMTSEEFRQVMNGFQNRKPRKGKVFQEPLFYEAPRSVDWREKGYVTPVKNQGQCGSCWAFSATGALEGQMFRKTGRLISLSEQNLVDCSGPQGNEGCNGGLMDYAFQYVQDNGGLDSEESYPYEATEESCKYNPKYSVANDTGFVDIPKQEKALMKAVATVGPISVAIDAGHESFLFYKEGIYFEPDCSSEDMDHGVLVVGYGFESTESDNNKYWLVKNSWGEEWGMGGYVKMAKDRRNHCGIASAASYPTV

Cathepsin K [1] = target: T1, Cathepsin K (Homo sapiens, UniProt P43235); test: In vitro inhibition of human Cathepsin K.; details: read-out: Ki app
T1 sequence (P43235 whole entry): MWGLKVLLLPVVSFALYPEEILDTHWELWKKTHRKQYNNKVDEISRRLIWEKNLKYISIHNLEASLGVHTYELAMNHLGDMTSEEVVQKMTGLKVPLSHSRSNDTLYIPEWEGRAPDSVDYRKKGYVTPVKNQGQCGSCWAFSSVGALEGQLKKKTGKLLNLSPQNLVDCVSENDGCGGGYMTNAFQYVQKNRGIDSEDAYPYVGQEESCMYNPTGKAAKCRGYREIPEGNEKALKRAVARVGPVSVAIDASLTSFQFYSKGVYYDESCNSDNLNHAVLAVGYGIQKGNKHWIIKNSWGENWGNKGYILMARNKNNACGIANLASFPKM

Cathepsin K [2] = target: T1, Cathepsin K; test: (§2) Inhibitory activity tested against human Cathepsin K
[3] = target: T2, Cathepsin K (Homo sapiens) (UniProt P43235); test: as §2
T2 sequence (whole entry): T1 sequence (P43235 whole entry)

Cathepsin S, sequence (P25774 whole entry): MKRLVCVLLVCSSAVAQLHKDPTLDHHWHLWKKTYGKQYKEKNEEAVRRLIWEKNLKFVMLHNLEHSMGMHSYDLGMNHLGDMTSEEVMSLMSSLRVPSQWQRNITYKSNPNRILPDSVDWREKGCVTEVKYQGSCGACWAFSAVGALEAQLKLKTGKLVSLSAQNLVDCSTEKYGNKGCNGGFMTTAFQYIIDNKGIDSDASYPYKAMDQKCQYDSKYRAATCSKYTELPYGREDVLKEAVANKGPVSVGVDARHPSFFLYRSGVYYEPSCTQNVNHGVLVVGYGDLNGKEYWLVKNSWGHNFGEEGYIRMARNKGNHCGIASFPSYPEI

Row | Compound | Ki (Cathepsin B) [nM] | Ki (Cathepsin S) [nM] | Ki (Procathepsin L) [nM] | Ki (Cathepsin K [1]) [nM] | Ki (Cathepsin K [2]) [nM] | K inact/I [3] [M⁻¹ s⁻¹]
1 | CN[C@@H](CC(C)C)C(=O)N1CC(=O)[C@@H](NC(=O)[C@H](CC(C)C)NC(=O)OCc2ccccc2)C1 | 7300 | 290 | 400 | 77 |  | 
2 | CC(C)C[C@H](NC(=O)c1cc2ccccc2s1)C(=O)NC1CCOCC1=O (stereo not given in full) |  |  |  |  | 11 | 
3 | CC(C)C[C@H](NC(=O)c1cc2ccccc2s1)C(=O)NC1COCCC1=O (stereo not given in full) |  |  |  |  | 560 | 
4 | CC(=O)N1CC(=O)C(NC(=O)[C@H](CC(C)C)NC(=O)OCc2ccccc2)C1 (stereo not given in full) |  | 480 | 580 | 250 |  | 
5 | CC(C)C[C@H](NC(=O)OCc1ccccc1)C(=O)NC1CN(C(=O)[C@H](CC(C)C)N(C)C(=O)OCc2ccccc2)CC1=O (stereo not given in full) |  |  |  | 0.6 |  | 
6 | CC(C)C[C@H](NC(=O)OCc1ccccc1)C(=O)NC1CCOCC1O (stereo not given in full) |  | > 1000 | > 1000 | > 1000 |  | 
7 | CC(C)C[C@@H](C(=O)NC1CN(C(=O)[C@H](CC(C)C)N(C)C(=O)OCc2ccccc2)CC1=O)N(C)C(=O)OCc1ccccc1 (stereo not given in full) | 2600 | 51 |  | 180 |  | 
8 | CCCOC[C@@H](O)[C@H](CC(C)C)NC(=O)[C@H](CC(C)C)NC(=O)OCc1ccccc1 |  |  |  |  |  | 4100
9 | CC(C)C[C@H](NC(=O)OCc1ccccc1)C(=O)NC1CCOCC1=O (stereo not given in full) | > 10000 | 530 |  | 150 |  | 
10 | CC(C)C[C@@H](CN1CC(=O)C(NC(=O)[C@H](CC(C)C)NC(=O)c2ccc3cccnc3c2)C1)NC(=O)OCc1ccccc1 (stereo not given in full) | 46 |  |  | 1.6 |  | 
11 | CC(C)C[C@H](NC(=O)OCc1ccccc1)C(=O)NC1CN(C(=O)[C@H](CC(C)C)NC(=O)OCc2ccccc2)CC1=O (stereo not given in full) |  | 90 |  |  |  | 
12 | CC(C)C[C@H](NC(=O)OCc1ccccc1)C(=O)NC1CCN(C(=O)[C@H](CC(C)C)N(C)C(=O)OCc2ccccc2)CC1=O (stereo not given in full) |  |  |  | 1.9 |  | 
13 | CC(C)C[C@H](NC(=O)OCc1ccccc1)C(=O)NC1CCCC1=O (stereo not given in full) | > 10000 | > 10000 | > 10000 | > 10000 |  | 
14 | CC(C)C[C@H](NC(=O)c1ccc2ccccc2n1)C(=O)NC1COCC1=O (stereo not given in full) | 7800 | 1100 | 250 |  |  | 
15 | CC(C)C[C@H](NC(=O)OCc1ccccc1)C(=O)NC1COCC1=O (stereo not given in full) | > 10000 | 310 | 2600 |  |  | 
16 | CC(=O)N1CCC(NC(=O)[C@H](CC(C)C)NC(=O)OCc2ccccc2)C(=O)C1 (stereo not given in full) |  |  |  | 230 |  | 
17 | CC(C)C[C@H](NC(=O)OCc1ccccc1)C(=O)NC1CCN(C(=O)[C@H](CC(C)C)NC(=O)OCc2ccccc2)CC1=O (stereo not given in full) |  | 8 |  |  |  | 
18 | COCC(=O)[C@H](C)NC(=O)[C@H](CC(C)C)NC(=O)OCc1ccccc1 | > 1000 |  |  |  |  | 
19 | CC(C)C[C@H](NC(=O)OCc1ccccc1)C(=O)NC1CCCCC1=O (stereo not given in full) | > 10000 | > 10000 | > 10000 | > 10000 |  | 
20 | COCC(=O)[C@H](CC(C)C)NC(=O)[C@H](CC(C)C)NC(=O)OCc1ccccc1 |  |  |  |  | 80 | 
21 | CC(C)C[C@H](NC(=O)OCc1ccccc1)C(=O)NC1COCC1O (stereo not given in full) |  | > 1000 | > 1000 | > 1000 |  | 

Reference: ChEMBL document CHEMBL1134358, “Cyclic ketone inhibitors of the cysteine protease cathepsin K” (J Med Chem, 2001)
